From ChEMBL document CHEMBL1128398, “Structure-activity relationship of alpha-galactosylceramides against B16-bearing mice” (1995)

Legend:
Homo sapiens [1] = species on record: Homo sapiens; test: Lymphocyte Proliferation Stimulatory effect on human umbilical cord blood at 100 ng/mL and measured for [3H]TdR (tritium-thymidine) uptake (percent of control); format: functional
How it was run: (§1)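 Mononuclear cells were isolated from human peripheral blood or umbilical cord blood and plated at 1 × 10^5 cells/well in RPMI 1640 with 10% autologous plasma, with compound. After 4 days of incubation, a 6 h [3H]TdR pulse was given and uptake was counted by scintillation. Run in triplicate.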

Homo sapiens [2] = species on record: Homo sapiens; test: Lymphocyte Proliferation Stimulatory effect on human umbilical cord blood at 1 ng/mL and measured for [3H]TdR (tritium-thymidine) uptake (percent of control); format: functional; how it was run: as §1
Homo sapiens [3] = species on record: Homo sapiens; test: Lymphocyte Proliferation Stimulatory effect on human umbilical cord blood at 10 ng/mL and measured for [3H]TdR (tritium-thymidine) uptake (percent of control); format: functional; how it was run: as §1
Homo sapiens [4] = species on record: Homo sapiens; test: Lymphocyte Proliferation Stimulatory effect on human peripheral blood at 1 ng/mL and measured for [3H]TdR (tritium-thymidine) uptake (percent of control); format: functional; how it was run: as §1
Homo sapiens [5] = species on record: Homo sapiens; test: Lymphocyte Proliferation Stimulatory effect on human peripheral blood at 10 ng/mL and measured for [3H]TdR (tritium-thymidine) uptake (percent of control); format: functional; how it was run: as §1
Homo sapiens [6] = species on record: Homo sapiens; test: Lymphocyte Proliferation Stimulatory effect on human peripheral blood at 100 ng/mL and measured for [3H]TdR (tritium-thymidine) uptake (percent of control); format: functional; how it was run: as §1
Mus musculus [7] = test: Compound is administered at days 6, 10, and 14.Tumor volume of each mouse is measured on days 8, 12, 16 and 20(chemotherapeutic agent, mitomycin C (MMC)); format: functional
Mus musculus [8] = test: Compound is administered at days 6, 10, and 14.Tumor volume of each mouse is measured on days 8, 12, 16 and 20(compound alone (single)); format: functional
Mus musculus [9] = test: Compound is administered at days 6, 10, and 14.Tumor volume of each mouse is measured on days 8, 12, 16 and 20(compound plus MMC); format: functional
B16 [10] = test: Tumor Growth Inhibitory effect (TGIR) on mice subcutaneously inoculated with B16 cells (chemotherapeutic agent, mitomycin C (MMC)); format: functional, Mus musculus; set-up: concentration or dose not given beside the values
How it was run: (§2)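 Groups of six female BDF1 mice received B16 melanoma (1 × 10^6 cells/mouse) s.c. on day 0. AGL analogues were given i.v. at 100 μg/kg on days 1, 5 and 9, and MMC at 5 mg/kg i.p. on day 1; controls were untreated. Tumor volume (length × width × height/2, by callipers) was read on days 8, 12, 16 and 20. TGIR = [1 − mean test volume/mean control volume] × 100, and the maximum value is reported.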

B16 [11] = test: Tumor Growth Inhibitory effect (TGIR) on mice subcutaneously inoculated with B16 cells (compound alone (single)); format: functional, Mus musculus; set-up: concentration or dose not given beside the values; how it was run: as §2
B16 [12] = test: Tumor Growth Inhibitory effect (TGIR) on mice subcutaneously inoculated with B16 cells (compound plus MMC); format: functional, Mus musculus; set-up: concentration or dose not given beside the values; how it was run: as §2
Mus musculus [13] = species on record: Mus musculus; test: Lymphocyte Proliferation Stimulatory effect was tested on mouse spleen cells and evaluated for at 6 h [3H]TdR (tritium-thymidine) pulse and uptake into cells at 1 ng/mL; format: functional
How it was run: (§3)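 BALB/c spleen cells (2 × 10^5 cells/well, no stimulator cells) were cultured in 10% FCS RPMI 1640 with compound at 37 °C in 5% CO2 for 2–3 days. A 6 h [3H]TdR pulse followed, and uptake was counted by liquid scintillation. Run in triplicate.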

Mus musculus [14] = species on record: Mus musculus; test: Lymphocyte Proliferation Stimulatory effect on Allogenic MLR at 10 ng/mL and measured for [3H]TdR (tritium-thymidine) uptake (percent of control); format: functional
How it was run: (§4)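 Responders were BALB/c spleen cells and stimulators were C57BL/6 spleen cells pretreated with MMC (50 μg/mL, 30 min). Both were plated at 1 × 10^5 cells in 10% FCS RPMI 1640, with compounds added at plating. Culture was at 37 °C in 5% CO2 for 2–3 days, then a 6 h [3H]TdR pulse with scintillation counting. Run in triplicate.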

Mus musculus [15] = species on record: Mus musculus; test: Lymphocyte Proliferation Stimulatory effect on Allogenic MLR at 100 ng/mL and measured for [3H]-TdR (tritium-thymidine) uptake (percent of control); format: functional; how it was run: as §4
Mus musculus [16] = species on record: Mus musculus; test: Lymphocyte Proliferation Stimulatory effect was tested on mouse spleen cells and evaluated for at 6 h [3H]TdR (tritium-thymidine) pulse and uptake into cells at 10 ng/mL; format: functional; how it was run: as §3
Mus musculus [17] = species on record: Mus musculus; test: Lymphocyte Proliferation Stimulatory effect was tested on mouse spleen cells and evaluated for at 6 h [3H]TdR (tritium-thymidine) pulse and uptake into cells at 100 ng/mL; format: functional; how it was run: as §3
Mus musculus [18] = species on record: Mus musculus; test: Lymphocyte Proliferation Stimulatory effect on Allogenic MLR at 0.1 ng/mL and measured for [3H]TdR (tritium-thymidine) uptake (percent of control); format: functional; how it was run: as §4
Mus musculus [19] = species on record: Mus musculus; test: Lymphocyte Proliferation Stimulatory effect on Allogenic MLR at 1 ng/mL and measured for [3H]TdR (tritium-thymidine) uptake (percent of control); format: functional; how it was run: as §4
Mus musculus [20] = species on record: Mus musculus; test: Lymphocyte Proliferation Stimulatory effect on allogenic MLR at a concentration of 100n g/mL; format: functional; how it was run: as §4
Mus musculus [21] = species on record: Mus musculus; test: Lymphocyte Proliferation Stimulatory effect on allogenic MLR at a concentration of 10 ng/mL; format: functional; how it was run: as §4
Mus musculus [22] = species on record: Mus musculus; test: Lymphocyte Proliferation Stimulatory effect on allogenic MLR at a concentration of 1 ng/mL; format: functional; how it was run: as §4
Mus musculus [23] = species on record: Mus musculus; test: Lymphocyte Proliferation Stimulatory effect on mouse spleen cell at a concentration of 100n g/mL; format: functional; how it was run: as §3
Mus musculus [24] = species on record: Mus musculus; test: Lymphocyte Proliferation Stimulatory effect on mouse spleen cell at a concentration of 10 ng/mL; format: functional; how it was run: as §3
Mus musculus [25] = species on record: Mus musculus; test: Lymphocyte Proliferation Stimulatory effect on mouse spleen cell at a concentration of 1 ng/mL; format: functional; how it was run: as §3
Mus musculus [26] = species on record: Mus musculus; test: Lymphocyte Proliferation Stimulatory effect on Allogenic MLR at 1 ng/tritium-thymidine) uptake (percent of control); format: functional; how it was run: as §4

Row | SMILES | Control (Homo sapiens [1]) | Control (Homo sapiens [2]) | Control (Homo sapiens [3]) | Tumor growth inhibition ratio (max TGIR) (B16 [10]) | Control (B16 [11]) | Control (B16 [12]) | Control (Mus musculus [13]) | Control (Mus musculus [16]) | Control (Mus musculus [17]) | further results
1 | CCCCCCCCCCCCCCCCCCCCCCCC[C@@H](O)C(=O)N[C@@H](CO[C@H]1O[C@@H](CO)[C@H](O)[C@H](O)[C@@H]1O)[C@H](O)[C@H](O)CCCCCCCCCCCCCC | 586% | 382% | 582% | 87.3% | 92.8% | 97.7% | 203% | 437% | 620% | Control (Homo sapiens [4]): 332%; Control (Homo sapiens [5]): 352%; Control (Homo sapiens [6]): 470%; Control (Mus musculus [7]): 67.6%; Control (Mus musculus [8]): 69.8%; Control (Mus musculus [9]): 85%; Control (Mus musculus [14]): 250%; Control (Mus musculus [15]): 280%; Control (Mus musculus [18]): 118%; Control (Mus musculus [19]): 180%
2 | CCCCCCCCCCCCCCCCCCCCCC[C@@H](O)C(=O)N[C@@H](CO[C@H]1O[C@@H](CO)[C@H](O)[C@H](O)[C@@H]1O)[C@H](O)[C@H](O)CCCCCCCCCCCC(C)C (stereo in doubt; form 2) | – | – | – | – | – | – | – | – | – | [3H] TdR uptake (Mus musculus [20]): 32240 c.p.m.; [3H] TdR uptake (Mus musculus [21]): 36713 c.p.m.; [3H] TdR uptake (Mus musculus [22]): 36022 c.p.m.; [3H] TdR uptake (Mus musculus [23]): 24264 c.p.m.; [3H] TdR uptake (Mus musculus [24]): 19985 c.p.m.; [3H] TdR uptake (Mus musculus [25]): 8230 c.p.m.
3 | CCCCCCCCCCCCCCCCCCCCCCCC[C@@H](O)C(=O)N[C@@H](CO[C@H]1O[C@@H](CO)[C@H](O)[C@H](O)[C@@H]1O)[C@H](O)CCCCCCCCCCCCCCC | 362% | 210% | 238% | – | – | – | – | – | – | –
4 | CCCCCCCCCCCCCCCCCCCCCC[C@@H](O)C(=O)N[C@@H](CO[C@H]1O[C@@H](CO)[C@H](O)[C@H](O)[C@@H]1O)[C@H](O)[C@H](O)CCCCCCCCCCCC(C)C (stereo in doubt; form 1) | – | – | – | 61.5% | 86.8% | 94.6% | 282% | 524% | 879% | [3H] TdR uptake (Mus musculus [20]): 31219 c.p.m.; [3H] TdR uptake (Mus musculus [21]): 38668 c.p.m.; [3H] TdR uptake (Mus musculus [22]): 29143 c.p.m.; [3H] TdR uptake (Mus musculus [23]): 23968 c.p.m.; [3H] TdR uptake (Mus musculus [24]): 20746 c.p.m.; [3H] TdR uptake (Mus musculus [25]): 7935 c.p.m.
5 | CCCCCCCCCCCCCCCCCCCCCCCC(=O)N[C@@H](CO[C@H]1O[C@@H](CO)[C@H](O)[C@H](O)[C@@H]1O)[C@H](O)[C@H](O)CCCCCCCCCCCCCC | – | – | – | 64.8% | 65% | 90.8% | 198% | 642% | 790% | –
6 | CCCCCCCCCCCCCCCCCCCCCC[C@@H](O)C(=O)N[C@@H](CO[C@H]1O[C@@H](CO)[C@H](O)[C@H](O)[C@@H]1O)[C@H](O)CCCCCCCCCCCCCCC | – | – | – | 70.7% | 81.3% | 98.5% | 397% | 898% | 872% | –
7 | CCCCCCCCCCCCCCCCCCCCCCCCCC(=O)N[C@@H](CO[C@H]1O[C@H](CO)[C@H](O)[C@H](O)[C@H]1O)[C@H](O)[C@H](O)CCCCCCCCCCCCCC [RGI-7000] | 581% | 398% | 663% | 67.6% | 53.8% | 86.7% | – | – | – | Control (Homo sapiens [4]): 356%; Control (Homo sapiens [5]): 389%; Control (Homo sapiens [6]): 590%; Control (Mus musculus [14]): 251%; Control (Mus musculus [15]): 283%; Control (Mus musculus [18]): 125%; Control (Mus musculus [26]): 200%
8 | CCCCCCCCCCCCCCCCCCCCCC[C@@H](O)C(=O)N[C@@H](CO[C@H]1O[C@@H](CO)[C@H](O)[C@H](O)[C@@H]1O)[C@H](O)[C@H](O)CCCCCCC | – | – | – | 46.5% | 46.2% | 85.1% | 196% | 541% | 936% | –
